Active and inactive are the calls of the source. No cut-off for these calls is given here.
Columns and labels:
[1] = molecular target: T1, Tyrosine-protein phosphatase non-receptor type 1 (Homo sapiens) (UniProt P18031); experiment: Binding affinity to human N-terminal His6-tagged PTP1B catalytic domain (1 to 298 residues) expressed in Escherichia coli strain Rosetta2 (DE3) by NMR spectroscopy
T1 sequence (whole entry): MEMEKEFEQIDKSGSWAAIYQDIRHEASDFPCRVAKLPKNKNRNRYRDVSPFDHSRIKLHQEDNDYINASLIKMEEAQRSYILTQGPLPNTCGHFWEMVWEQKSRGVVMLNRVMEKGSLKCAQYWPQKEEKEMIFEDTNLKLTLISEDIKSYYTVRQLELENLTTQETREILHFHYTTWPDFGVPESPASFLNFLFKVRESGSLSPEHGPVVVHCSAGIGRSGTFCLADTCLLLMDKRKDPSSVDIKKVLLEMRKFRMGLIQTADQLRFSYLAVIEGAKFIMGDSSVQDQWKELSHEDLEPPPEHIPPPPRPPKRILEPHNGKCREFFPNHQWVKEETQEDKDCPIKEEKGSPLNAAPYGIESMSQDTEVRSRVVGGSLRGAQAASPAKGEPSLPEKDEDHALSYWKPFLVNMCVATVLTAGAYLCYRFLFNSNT
Outline: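 100 μM 2H(~70%)/15N-labelled PTP1B1−298 in 100 mM d11-Tris pH 7.5, 75 mM NaCl, 10% D2O at 20 °C. Compound added to 250 μM (0.5% DMSO-d6); 1H,15N TROSY at 800 MHz against DMSO-only reference; amide chemical shift perturbations computed.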

[2] = molecular target: T2, Receptor-type tyrosine-protein phosphatase eta (Homo sapiens, UniProt Q12913); experiment: Inhibition of human PTPRJ (1019 to 1311 residues) expressed in Escherichia coli strain BL21(DE3) using DiFMUP as substrate preincubated for 10 mins followed by substrate addition and measured after 10 mins by fluorescence assay
T2 sequence (Q12913 whole entry): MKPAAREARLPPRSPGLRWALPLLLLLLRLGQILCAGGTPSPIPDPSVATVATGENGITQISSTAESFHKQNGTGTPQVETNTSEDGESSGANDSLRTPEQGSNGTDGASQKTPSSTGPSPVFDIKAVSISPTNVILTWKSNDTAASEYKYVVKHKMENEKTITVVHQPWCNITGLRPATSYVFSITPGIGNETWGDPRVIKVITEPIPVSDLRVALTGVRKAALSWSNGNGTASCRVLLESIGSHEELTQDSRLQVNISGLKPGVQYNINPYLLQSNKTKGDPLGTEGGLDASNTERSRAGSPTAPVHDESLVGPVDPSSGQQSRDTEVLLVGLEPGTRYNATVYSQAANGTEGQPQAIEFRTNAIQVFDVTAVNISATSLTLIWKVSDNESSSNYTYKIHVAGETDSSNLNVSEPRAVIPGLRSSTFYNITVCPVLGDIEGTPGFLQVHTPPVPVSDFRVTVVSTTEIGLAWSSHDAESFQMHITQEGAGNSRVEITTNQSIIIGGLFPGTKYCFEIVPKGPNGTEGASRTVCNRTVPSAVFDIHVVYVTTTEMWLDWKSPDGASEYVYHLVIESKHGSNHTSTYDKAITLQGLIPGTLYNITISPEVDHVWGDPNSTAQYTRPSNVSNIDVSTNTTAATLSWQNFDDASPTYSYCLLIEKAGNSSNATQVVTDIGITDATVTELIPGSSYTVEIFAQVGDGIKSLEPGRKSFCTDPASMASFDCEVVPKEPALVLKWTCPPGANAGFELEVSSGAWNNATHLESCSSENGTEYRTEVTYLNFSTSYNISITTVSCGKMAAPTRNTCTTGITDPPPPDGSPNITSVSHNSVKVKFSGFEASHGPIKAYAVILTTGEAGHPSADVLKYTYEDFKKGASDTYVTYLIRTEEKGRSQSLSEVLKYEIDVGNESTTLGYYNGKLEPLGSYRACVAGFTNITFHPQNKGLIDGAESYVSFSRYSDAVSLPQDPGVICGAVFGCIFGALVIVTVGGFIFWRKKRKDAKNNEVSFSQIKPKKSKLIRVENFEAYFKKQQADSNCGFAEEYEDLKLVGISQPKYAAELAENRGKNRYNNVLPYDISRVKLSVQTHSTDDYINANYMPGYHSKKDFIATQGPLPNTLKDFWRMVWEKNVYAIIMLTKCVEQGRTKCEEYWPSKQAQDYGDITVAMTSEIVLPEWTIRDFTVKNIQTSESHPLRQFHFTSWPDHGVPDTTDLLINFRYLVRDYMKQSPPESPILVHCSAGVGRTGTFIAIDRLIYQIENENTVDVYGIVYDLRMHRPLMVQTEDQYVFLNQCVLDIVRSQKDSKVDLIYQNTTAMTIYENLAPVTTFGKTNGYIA
Outline: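 Selectivity panel on enzymes expressed in E. coli BL21(DE3), purified by nickel affinity then size exclusion. DiFMUP fluorescence assay run as for PTP1B/TCPTP, with per-enzyme conditions in a supplementary table; nonlinear regression for IC50; three independent experiments.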

[3] = molecular target: T1, Tyrosine-protein phosphatase non-receptor type 1 (Homo sapiens); experiment: Inhibition of human N-terminal His6-tagged PTP1B catalytic domain (1 to 393 residues) expressed in Escherichia coli strain Rosetta2 (DE3) using DiFMUP as substrate preincubated for 10 mins followed by substrate addition and measured after 10 mins in presence of 10 fold higher enzyme concentration by fluorescence assay
Outline: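 DiFMUP IC50 assay (1 nM enzyme, 10 min preincubation, substrate at Km, 37 °C, ex 358/em 455 nm), repeated as an aggregation check under three altered conditions: 10-fold enzyme (10 nM), 0.05% Tween 20, or 0.1 mg/mL BSA in buffer.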

[4] = tested on: Mus musculus; experiment: Antiobesity activity in high fat diet-induced obese Ptpn1fl/fl null C57BL/6 mouse assessed as reduction in body weight at 100 ug/kg, ip for 10 consecutive days; format: functional, organism-based
Outline: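 Male Ptpn1fl/fl, Ptpn2fl/fl or double-floxed mice: chow 8 weeks, then high-fat diet (45% energy from fat) 12 weeks. Bilateral intra-ARC stereotaxic injection of rAAV-CMV-Cre-GFP or rAAV-CMV-GFP, 100 nL/side. After 2 weeks recovery, vehicle or 100 μg/kg ip daily at 6 pm for 10 days; body weight tracked; two-way repeated-measures ANOVA with Tukey test; means ± SEM.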

CC1=C(O)C(=O)C=C2C1=CC=C1[C@@]2(C)CC[C@@]2(C)[C@@H]3C[C@](C)(C(=O)O)CC[C@]3(C)CC[C@]12C [CELASTROL]
Activity [1]: Active | IC50 [2]: 111 µM | inhibition [3]: Active | Activity [4]: Active

Source: ChEMBL document CHEMBL4371044, “Celastrol Promotes Weight Loss in Diet-Induced Obesity by Inhibiting the Protein Tyrosine Phosphatases PTP1B and TCPTP in the Hypothalamus” (J Med Chem, 2018)
